Assay results reported in ChEMBL document CHEMBL1141541, “The discovery of (R)-2-(sec-butylamino)-N-(2-methyl-5-(methylcarbamoyl)phenyl) thiazole-5-carboxamide (BMS-640994)-A potent and efficacious p38alpha MAP kinase inhibitor” (Bioorg Med Chem Lett, 2008).
In brackets after ≈: the same amount, converted by molar mass. Values belong to the molecule of their own block, whether it stands above or below them. Activity calls are given as the source filed them. The rule behind the calls is not given here.

Tests used:
[1] = test system: PBMC; assay: Inhibition of LPS-induced TNFalpha biosynthesis in human PBMC; format: functional, cell-based
How it was run: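 PBMCs isolated from human whole blood by Ficoll–Hypaque density gradient centrifugation, resuspended at 5 · 10⁶/mL in RPMI with 10% fetal bovine serum. Cells preincubated with compound (0.2% DMSO) 5 min at RT, then LPS added (200 ng/mL stock), 6 h at 37 °C. Medium TNFα measured by ELISA; IC₅₀ from linear regression. Duplicate typical.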

[2] = target: Mitogen-activated protein kinase 14 (Homo sapiens, UniProt Q16539)
Mitogen-activated protein kinase 14, sequence (Q16539 whole entry): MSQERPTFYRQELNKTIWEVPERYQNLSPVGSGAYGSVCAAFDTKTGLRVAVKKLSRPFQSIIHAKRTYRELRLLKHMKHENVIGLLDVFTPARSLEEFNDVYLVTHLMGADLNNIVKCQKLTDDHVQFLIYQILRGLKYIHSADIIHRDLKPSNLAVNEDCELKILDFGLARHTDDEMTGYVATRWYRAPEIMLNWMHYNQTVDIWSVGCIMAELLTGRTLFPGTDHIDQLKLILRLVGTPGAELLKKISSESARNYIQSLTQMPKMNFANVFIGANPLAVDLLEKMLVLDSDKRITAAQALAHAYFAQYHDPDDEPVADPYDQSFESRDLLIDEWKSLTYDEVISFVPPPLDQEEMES

[3] = test system: Mus musculus; assay: Inhibition of LPS-induced TNFalpha production in mouse at 5 mg/kg, po administered 4 hrs before LPS challenge relative to control; format: functional
How it was run: (§1)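 Mice given 5 mg/kg orally, then LPS challenge after a 4 h or 24 h pre-dosing interval. Circulating TNFα reduction reported as percent versus vehicle, mean ± SD, n = 8 animals; Student's t-test.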

[4] = test system: Serum; assay: Drug level in LPS challenged mouse serum at 5 mg/kg, po; format: ADME, organism-based; design: dose 5 mg/kg, route oral; conditions: in vivo, read-out: Drug uptake
How it was run: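 Serum drug concentration in mice measured in the LPS challenge study after 5 mg/kg oral dosing, 4 h or 24 h pre-dosing interval.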

[5] = target: Tyrosine-protein kinase Lck (Homo sapiens, UniProt P06239); assay: Inhibition of Lck
Tyrosine-protein kinase Lck, sequence (P06239 whole entry): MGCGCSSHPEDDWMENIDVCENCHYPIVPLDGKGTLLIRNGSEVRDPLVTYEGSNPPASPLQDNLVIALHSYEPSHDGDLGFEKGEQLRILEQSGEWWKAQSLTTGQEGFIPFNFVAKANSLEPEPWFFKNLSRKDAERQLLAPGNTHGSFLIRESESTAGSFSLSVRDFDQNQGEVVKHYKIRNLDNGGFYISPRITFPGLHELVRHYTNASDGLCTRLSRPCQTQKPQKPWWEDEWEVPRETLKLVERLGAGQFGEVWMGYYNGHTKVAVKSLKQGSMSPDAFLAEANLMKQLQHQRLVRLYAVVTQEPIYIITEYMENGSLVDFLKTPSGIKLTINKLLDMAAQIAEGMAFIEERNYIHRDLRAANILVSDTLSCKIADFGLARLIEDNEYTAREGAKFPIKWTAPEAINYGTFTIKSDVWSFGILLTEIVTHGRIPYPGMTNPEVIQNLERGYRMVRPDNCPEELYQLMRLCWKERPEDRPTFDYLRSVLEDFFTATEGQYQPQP

[6] = test system: Mus musculus; assay: Inhibition of LPS-induced TNFalpha production in mouse at 5 mg/kg, po administered 24 hrs before LPS challenge relative to control; format: functional, organism-based; design: dose 5 mg/kg; how it was run: as §1
[7] = test system: PBMC; assay: Inhibition of LPS-induced IL1-beta production in human PBMC; format: functional, cell-based
[8] = Volume of distribution at steady state in rat at 1 mg/kg, iv; format: ADME, organism-based; design: dose 1 mg/kg, route intravenous; conditions: in vivo, read-out: Vdss
How it was run: (§2)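 Rat pharmacokinetics: iv dose 1 mg/kg and po dose 10 mg/kg, vehicle PEG300, n = 3 animals.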

[9] = Oral bioavailability in rat at 10 mg/kg; format: ADME, organism-based; conditions: in vivo; how it was run: as §2
[10] = Cmax in rat at 10 mg/kg, po; format: ADME, organism-based; design: dose 10 mg/kg, route oral; conditions: in vivo; how it was run: as §2
[11] = Drug level in rat serum at 3 mg/kg after 18 hrs; format: ADME, organism-based; design: dose 3 mg/kg; conditions: read-out: Drug uptake
How it was run: (§3)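 Terminal serum concentrations in adjuvant-arthritis rats taken 18 h after the final once-daily oral dose.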

[12] = test system: Rattus norvegicus; assay: Inhibition of disease progression in rat adjuvant-induced arthritis model assessed as paw swelling at 3 mg/kg, po qd; format: functional, organism-based; design: dose 3 mg/kg
How it was run: (§4)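 Rat adjuvant-induced arthritis, compound given orally once daily; disease progression read as paw swelling over study days 10–21 versus vehicle; Student's t-test.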

[13] = Protein binding in human; format: ADME, organism-based; conditions: in vivo, read-out: PB (converted)
[14] = AUC (0 to 24hrs) in rat at 10 mg/kg, po; format: ADME, organism-based; design: time < 24 hr, dose 10 mg/kg, route oral; conditions: plasma
[15] = test system: Liver microsomes; assay: Metabolic stability in rat liver microsomes; format: ADME, Microsome
[16] = target: Cytochrome P450 3A4 (Homo sapiens, UniProt P08684); assay: Inhibition of CYP3A4; format: ADME
Cytochrome P450 3A4, sequence (P08684 whole entry): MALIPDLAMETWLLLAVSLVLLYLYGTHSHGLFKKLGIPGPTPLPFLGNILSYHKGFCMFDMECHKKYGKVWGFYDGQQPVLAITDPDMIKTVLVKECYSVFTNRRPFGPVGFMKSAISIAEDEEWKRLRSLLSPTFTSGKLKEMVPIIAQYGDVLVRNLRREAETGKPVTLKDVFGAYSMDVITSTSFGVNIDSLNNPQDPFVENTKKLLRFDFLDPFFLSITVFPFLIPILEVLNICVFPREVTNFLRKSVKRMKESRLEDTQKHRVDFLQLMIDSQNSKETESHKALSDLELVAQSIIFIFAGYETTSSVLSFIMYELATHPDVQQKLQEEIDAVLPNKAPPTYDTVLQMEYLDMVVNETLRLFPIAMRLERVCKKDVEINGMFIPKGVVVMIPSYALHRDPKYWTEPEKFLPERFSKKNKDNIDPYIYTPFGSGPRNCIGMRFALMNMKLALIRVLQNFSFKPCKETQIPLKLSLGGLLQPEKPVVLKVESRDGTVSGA

[17] = target: Cytochrome P450 2C19 (Homo sapiens, UniProt P33261); assay: Inhibition of CYP2C19; format: ADME
Cytochrome P450 2C19, sequence (P33261 whole entry): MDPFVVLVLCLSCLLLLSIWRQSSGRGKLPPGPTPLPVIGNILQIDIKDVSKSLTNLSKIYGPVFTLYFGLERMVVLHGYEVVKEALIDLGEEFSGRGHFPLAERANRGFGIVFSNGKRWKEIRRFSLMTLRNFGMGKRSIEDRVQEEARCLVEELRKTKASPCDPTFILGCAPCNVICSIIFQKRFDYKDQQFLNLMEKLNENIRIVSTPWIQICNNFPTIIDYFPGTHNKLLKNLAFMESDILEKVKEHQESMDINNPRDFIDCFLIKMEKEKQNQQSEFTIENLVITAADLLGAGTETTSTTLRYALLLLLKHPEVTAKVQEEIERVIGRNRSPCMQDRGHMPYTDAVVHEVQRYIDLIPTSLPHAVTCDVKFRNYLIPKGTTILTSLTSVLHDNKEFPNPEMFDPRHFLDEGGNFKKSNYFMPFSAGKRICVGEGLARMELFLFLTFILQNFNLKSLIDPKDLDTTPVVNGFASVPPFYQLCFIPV

[18] = test system: Liver microsomes; assay: Metabolic stability in human liver microsomes; format: ADME, Microsome
[19] = target: hERG (KCNH2) (Homo sapiens, UniProt Q12809); assay: Inhibition of human ERG at 30 uM by patch clamp assay
hERG (KCNH2), sequence (Q12809 whole entry): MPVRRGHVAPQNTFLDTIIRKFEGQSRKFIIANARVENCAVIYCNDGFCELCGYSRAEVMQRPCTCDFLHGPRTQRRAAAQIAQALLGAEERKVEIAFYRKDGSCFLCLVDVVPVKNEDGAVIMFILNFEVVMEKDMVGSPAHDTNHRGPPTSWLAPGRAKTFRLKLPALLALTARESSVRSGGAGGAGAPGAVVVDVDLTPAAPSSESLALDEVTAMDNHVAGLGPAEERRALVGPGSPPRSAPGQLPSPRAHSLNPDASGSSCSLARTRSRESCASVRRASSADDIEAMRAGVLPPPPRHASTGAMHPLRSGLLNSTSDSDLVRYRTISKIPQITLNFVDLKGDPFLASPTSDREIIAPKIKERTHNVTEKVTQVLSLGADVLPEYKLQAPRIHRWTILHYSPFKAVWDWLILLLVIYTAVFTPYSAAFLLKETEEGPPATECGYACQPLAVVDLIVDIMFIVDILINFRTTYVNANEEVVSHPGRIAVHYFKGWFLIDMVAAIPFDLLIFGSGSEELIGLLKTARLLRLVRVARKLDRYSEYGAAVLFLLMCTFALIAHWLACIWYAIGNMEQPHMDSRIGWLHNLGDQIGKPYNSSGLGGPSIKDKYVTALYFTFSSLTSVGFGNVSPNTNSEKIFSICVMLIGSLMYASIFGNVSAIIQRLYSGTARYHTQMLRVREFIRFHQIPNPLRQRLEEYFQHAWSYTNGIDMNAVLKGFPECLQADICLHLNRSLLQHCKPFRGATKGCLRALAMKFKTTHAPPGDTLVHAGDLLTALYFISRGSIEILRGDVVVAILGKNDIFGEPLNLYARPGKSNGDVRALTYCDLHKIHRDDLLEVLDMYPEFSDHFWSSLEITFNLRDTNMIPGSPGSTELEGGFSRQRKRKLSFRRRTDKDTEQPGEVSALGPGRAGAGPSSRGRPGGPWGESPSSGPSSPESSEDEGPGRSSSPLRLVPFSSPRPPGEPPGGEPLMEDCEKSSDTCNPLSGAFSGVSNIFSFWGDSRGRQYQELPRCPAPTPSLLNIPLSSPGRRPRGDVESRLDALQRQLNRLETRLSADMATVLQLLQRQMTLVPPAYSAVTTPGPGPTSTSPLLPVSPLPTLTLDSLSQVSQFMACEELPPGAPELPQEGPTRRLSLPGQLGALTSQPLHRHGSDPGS

[20] = Drug level in rat at 10 mg/kg, po after 24 hrs; format: ADME, organism-based; design: dose 10 mg/kg, route oral; conditions: in vivo, read-out: Drug uptake; how it was run: as §2
[21] = target: Cytochrome P450 2D6 (Homo sapiens, UniProt P10635); assay: Inhibition of CYP2D6; format: ADME
Cytochrome P450 2D6, sequence (P10635 whole entry): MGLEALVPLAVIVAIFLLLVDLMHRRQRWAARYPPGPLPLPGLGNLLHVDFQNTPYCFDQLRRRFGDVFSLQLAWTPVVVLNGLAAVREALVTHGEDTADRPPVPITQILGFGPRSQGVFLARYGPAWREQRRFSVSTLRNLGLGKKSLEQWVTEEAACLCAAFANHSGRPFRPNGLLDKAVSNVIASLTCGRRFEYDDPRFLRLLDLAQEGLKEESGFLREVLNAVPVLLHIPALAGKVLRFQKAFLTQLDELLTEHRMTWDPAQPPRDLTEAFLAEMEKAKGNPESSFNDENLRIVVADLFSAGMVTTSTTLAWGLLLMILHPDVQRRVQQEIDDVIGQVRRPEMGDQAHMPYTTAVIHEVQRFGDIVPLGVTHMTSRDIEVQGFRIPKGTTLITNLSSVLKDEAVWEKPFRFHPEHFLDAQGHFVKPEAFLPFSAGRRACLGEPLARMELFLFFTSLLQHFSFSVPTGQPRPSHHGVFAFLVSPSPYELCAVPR

[22] = test system: Blood; assay: Inhibition of LPS-induced IL1-beta production in human whole blood; format: functional, tissue-based
[23] = Permeability across human Caco-2 cells; format: ADME, cell-based; conditions: read-out: permeability
[24] = test system: Rattus norvegicus; assay: Inhibition of disease progression in rat adjuvant-induced arthritis model assessed as paw swelling at 0.3 mg/kg, po qd; format: functional; how it was run: as §4
[25] = organism: Rattus norvegicus; assay: Inhibition of LPS-induced TNFalpha production in Lewis rat by ELISA; format: functional
How it was run: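 Rats dosed orally; two hours later LPS (10 µg, E. coli […]) in 1 mL PBS given IP. Dose–response used to derive oral ED₅₀.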

[26] = target: Cytochrome P450 2C9 (Homo sapiens, UniProt P11712); assay: Inhibition of CYP2C9; format: ADME
Cytochrome P450 2C9, sequence (P11712 whole entry): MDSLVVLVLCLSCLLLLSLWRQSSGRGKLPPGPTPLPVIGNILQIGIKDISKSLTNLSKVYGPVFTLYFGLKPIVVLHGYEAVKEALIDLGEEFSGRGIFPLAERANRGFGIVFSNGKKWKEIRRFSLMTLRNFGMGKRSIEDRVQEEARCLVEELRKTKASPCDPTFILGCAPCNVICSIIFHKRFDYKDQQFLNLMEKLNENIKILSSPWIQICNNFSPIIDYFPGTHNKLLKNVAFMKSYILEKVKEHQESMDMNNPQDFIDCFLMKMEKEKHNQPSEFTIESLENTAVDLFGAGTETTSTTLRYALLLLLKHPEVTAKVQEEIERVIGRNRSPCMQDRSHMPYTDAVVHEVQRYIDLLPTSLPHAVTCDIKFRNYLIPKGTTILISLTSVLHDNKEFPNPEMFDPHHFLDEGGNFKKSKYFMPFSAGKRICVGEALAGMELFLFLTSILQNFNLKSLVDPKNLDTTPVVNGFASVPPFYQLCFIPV

[27] = Clearance in rat at 1 mg/kg, iv; format: ADME, organism-based; design: dose 1 mg/kg, route intravenous; conditions: in vivo; how it was run: as §2
[28] = Half life in rat at 1 mg/kg, iv; format: ADME, organism-based; design: dose 1 mg/kg, route intravenous; conditions: in vivo; how it was run: as §2
[29] = test system: Blood; assay: Inhibition of LPS-induced TNFalpha production in human whole blood; format: functional, tissue-based
[30] = Drug level in rat serum at 1 mg/kg after 18 hrs; format: ADME, organism-based; design: dose 1 mg/kg; conditions: read-out: Drug uptake; how it was run: as §3
[31] = test system: Mus musculus; assay: Inhibition of LPS-induced TNFalpha production in mouse at 5 mg/kg, po administered 24 hrs before LPS challenge relative to control
[32] = test system: Liver; assay: Metabolic stability in mouse liver microsomes; format: ADME, Microsome
[33] = target: T1, Cytochrome P450 1A2 (Homo sapiens, UniProt P05177); assay: Inhibition of CYP1A2; format: ADME
T1 sequence (P05177 whole entry): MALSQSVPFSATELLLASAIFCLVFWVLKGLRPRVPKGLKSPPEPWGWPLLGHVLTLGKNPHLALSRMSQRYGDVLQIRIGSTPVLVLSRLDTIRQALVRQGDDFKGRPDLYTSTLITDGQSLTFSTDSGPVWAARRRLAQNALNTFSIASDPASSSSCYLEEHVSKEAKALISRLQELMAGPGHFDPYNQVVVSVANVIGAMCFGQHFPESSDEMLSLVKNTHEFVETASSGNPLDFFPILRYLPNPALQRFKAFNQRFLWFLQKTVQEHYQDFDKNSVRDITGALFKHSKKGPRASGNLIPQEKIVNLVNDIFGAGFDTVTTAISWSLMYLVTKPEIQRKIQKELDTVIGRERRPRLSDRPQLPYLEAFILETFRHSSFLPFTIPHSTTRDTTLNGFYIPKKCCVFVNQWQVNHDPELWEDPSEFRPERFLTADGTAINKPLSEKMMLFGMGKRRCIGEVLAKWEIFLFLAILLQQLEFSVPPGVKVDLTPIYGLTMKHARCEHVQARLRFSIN

[34] = test system: Rattus norvegicus; assay: Inhibition of disease progression in rat adjuvant-induced arthritis model assessed as paw swelling at 1 mg/kg, po qd; format: functional, organism-based; design: dose 1 mg/kg; how it was run: as §4
[35] = Aqueous solubility at pH 6.5; format: physicochemical; conditions: buffer

SMILES: Cc1cccc(Cl)c1NC(=O)c1cnc(NC(C)C)s1
- IC50 [1]: 160 nM
- IC50 [2]: 13 nM

SMILES: Cc1ccc(C(=O)Nc2ccon2)cc1NC(=O)c1cnc(NC(C)C)s1
- IC50 [1]: 1 nM

SMILES: CCNC(=O)c1ccc(C)c(N2Cc3nc(NC(C)C)sc3C2=O)c1
- IC50 [1]: > 250 nM
- IC50 [2]: 34 nM

SMILES: CCCNc1nc(C)c(C(=O)Nc2cc(C(=O)NCC)ccc2C)s1
- IC50 [2]: 130 nM

SMILES: CNC(=O)c1ccc(C)c(N2Cc3nc(NC4CCCC4)sc3C2=O)c1
- IC50 [2]: 110 nM

SMILES: Cc1cccc(Cl)c1NC(=O)c1cnc(Nc2ccccc2)s1
- IC50 [2]: 62 nM

SMILES: CCNc1ncc(C(=O)Nc2c(C)cccc2Cl)s1
- IC50 [2]: 140 nM

SMILES: Cc1cccc(Cl)c1NC(=O)c1cnc(NC2CC2)s1
- IC50 [1]: 1500 nM
- IC50 [5]: 140 nM
- IC50 [2]: 39 nM

SMILES: CCCNc1nc2c(s1)C(=O)N(c1cc(C(=O)NCC)ccc1C)C2
- IC50 [2]: 160 nM

SMILES: CCCNc1ncc(C(=O)Nc2cc(C(N)=O)ccc2C)s1
- IC50 [1]: 23 nM
- IC50 [2]: 4.1 nM

SMILES: CCNC(=O)c1ccc(C)c(NC(=O)c2sc(NCC)nc2C)c1
- IC50 [2]: 330 nM

SMILES: Cc1ccc(C(=O)Nc2ccn[nH]2)cc1NC(=O)c1cnc(NC(C)C)s1
- IC50 [1]: 7.9 nM
- IC50 [2]: 4.2 nM

SMILES: CCCNc1nc2c(s1)C(=O)N(c1cc(C(=O)NC)ccc1C)C2
- IC50 [2]: 270 nM

SMILES: Cc1cccc(Cl)c1NC(=O)c1cnc(NC2CCC2)s1
- IC50 [5]: 3310 nM
- IC50 [2]: 36 nM

SMILES: CNC(=O)c1ccc(C)c(N2Cc3nc(NC(C)C)sc3C2=O)c1
- IC50 [2]: 110 nM

SMILES: CCCNc1ncc(C(=O)Nc2c(C)cccc2Cl)s1
- IC50 [1]: > 2000 nM
- IC50 [2]: 28 nM

The next lines start with results.

- concentration [4]: 250 nM
- IC50 [5]: > 50000 nM
SMILES: CC[C@H](C)Nc1ncc(C(=O)Nc2cc(C(=O)NC)ccc2C)s1
- IC50 [1]: 4.1 nM
- inhibition in vivo at 5 mg/kg [3]: 69%

- concentration [4]: 330 nM
- IC50 [5]: > 50000 nM
- IC50 [2]: 3.4 nM
SMILES: CCNC(=O)c1ccc(C)c(NC(=O)c2cnc(NC(C)C)s2)c1
- IC50 [1]: 11 nM
- inhibition in vivo at 5 mg/kg [3]: 68%

- IC50 [5]: 1900 nM
- IC50 [2]: 2 nM
SMILES: CCCNc1ncc(C(=O)Nc2cc(C(=O)NCC)ccc2C)s1
- IC50 [1]: 2.7 nM
- Activity [6]: inactive

- IC50 [5]: 5800 nM
- IC50 [2]: 5.4 nM
SMILES: Cc1ccc(C(=O)Nc2ccnn2C)cc1NC(=O)c1cnc(NC(C)C)s1
- IC50 [1]: 6.4 nM

- IC50 [2]: 22 nM
SMILES: CNC(=O)c1ccc(C)c(NC(=O)c2cnc(NCCOC)s2)c1
- IC50 [1]: > 250 nM

- concentration [4]: 400 nM
- IC50 [5]: > 50000 nM
- IC50 [2]: 3.5 nM
SMILES: CNC(=O)c1ccc(C)c(NC(=O)c2cnc(NC(C)C)s2)c1
- IC50 [1]: 8.7 nM
- Activity [6]: inactive
- inhibition in vivo at 5 mg/kg [3]: 62%

- IC50 [5]: 4800 nM
- IC50 [2]: 4.5 nM
SMILES: CCCNc1ncc(C(=O)Nc2cc(C(=O)NC)ccc2C)s1
- IC50 [1]: 42 nM

- IC50 [5]: > 50000 nM
- IC50 [2]: 3.2 nM
SMILES: Cc1ccc(C(N)=O)cc1NC(=O)c1cnc(NC(C)C)s1
- IC50 [1]: 35 nM

- Vd [8]: 1.8 L/kg
- bioavailability [9]: 75%
- Cmax [10]: 8700 nM
- concentration at 18 h [11]: 16 nM
- fraction unbound [13]: 0.18
- AUC(0-t) at 24 h [14]: 25 µM·h
- Stability [15]: 0 nmol/min/mg
- Activity [16]: > 40 µM
- Activity [17]: > 40 µM
- Stability [18]: 0 nmol/min/mg
- concentration at 24 h [20]: 7.6 nM
- Activity [21]: > 40 µM
- IC50 [22]: 600 nM
- Papp [23]: 8.3 ×10⁻⁶ cm/s
- Activity [26]: > 40 µM
- clearance [27]: 14.1 mL/min/kg
- half-life [28]: 1.8 h
- IC50 [5]: 22000 nM
- IC50 [29]: 54 nM
- concentration at 18 h [30]: 8.1 nM
- Stability [32]: 0 nmol/min/mg
- Activity [33]: > 40 µM
- solubility [35]: 22 µg/mL (≈ 63.5 µM)
SMILES: CC[C@@H](C)Nc1ncc(C(=O)Nc2cc(C(=O)NC)ccc2C)s1
- IC50 [1]: 2.9 nM
- IC50 [7]: 99 nM
- Activity [12]: Active
- inhibition at 30 µM [19]: 7%
- inhibition in vivo at 0.3 mg/kg [24]: 46%
- ED50 [25]: 2 mg/kg
- inhibition in vivo at 5 mg/kg [31]: 46%
- Activity [34]: Active
